Most compounds without a hit are left out; they make up all but 1.9% or so of the library.
Rtt109 Vps75 = inhibitors of Candida albicans Rtt109/Vps75 histone acetyltransferase. Q5AAJ8. purified Rtt109/Vps75, ThioGlo CoA-SH fluorescence, 4 h. inhibition, % at 34.9 µM. hit rate 0.16% among 330,000;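 active = inhibition of at least 50% in every replicate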
Target sequence (Q5AAJ8 whole entry, looked up): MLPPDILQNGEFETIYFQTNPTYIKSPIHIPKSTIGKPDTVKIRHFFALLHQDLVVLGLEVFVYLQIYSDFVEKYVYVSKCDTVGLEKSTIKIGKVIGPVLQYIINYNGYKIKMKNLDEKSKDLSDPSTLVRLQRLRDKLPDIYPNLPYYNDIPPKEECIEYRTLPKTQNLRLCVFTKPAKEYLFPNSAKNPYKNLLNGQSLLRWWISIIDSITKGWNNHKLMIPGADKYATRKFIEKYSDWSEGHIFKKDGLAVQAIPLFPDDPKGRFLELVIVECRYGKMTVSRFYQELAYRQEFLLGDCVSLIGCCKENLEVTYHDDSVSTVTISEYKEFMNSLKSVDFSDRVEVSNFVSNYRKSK
Efflux pump mplx = antifungal efflux pump inhibition, Nile Red retention. S. cerevisiae Candida pump triplex. inhibition, % at 10 µM. hit rate 0.44% among 330,000. AID 485275;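 active = plate passing quality check with inhibition over a set limit, or well fluorescence over plate mean plus 4 SD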;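 also: Nile Red retained in pooled yeast measured as flow cytometry median fluorescence; 0% = buffer negative control and 100% = Enniatin B positive control; higher means more Nile Red kept so more efflux inhibition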
ASAP1 inh = blocks human ASAP1-stimulated Arf1 GTP hydrolysis; Q9ULH1; GDP FP detection; inhibition, % at 16.5 µM; hit rate 0.19% among 360,000; in the data active = inhibition above about 25%;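 also: 0% = vehicle with enzyme and substrate and 100% = no enzyme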
FGF22 binding = FGF22 (human) thermal shift binding; Q9HCT0; recombinant FGF22 thermal shift, SYPRO orange fluorescence; percent of sucrose octasulfate shift, DMSO zero; activity (Tm shift, normalised), % at 9.99 µM; hit rate 1.5% among 340,000; AID 651658;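 active = mean Tm shift, scaled 0 neutral to 100 positive control, at about 1.3% or above, every replicate too, limit read from the data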
Target sequence (Q9HCT0 whole entry, looked up): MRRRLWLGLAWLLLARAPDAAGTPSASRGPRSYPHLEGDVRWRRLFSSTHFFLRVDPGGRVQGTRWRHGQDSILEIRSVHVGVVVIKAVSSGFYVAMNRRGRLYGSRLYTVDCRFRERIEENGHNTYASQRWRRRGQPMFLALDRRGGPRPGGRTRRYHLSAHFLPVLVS
ARFGAP1 inhibitor = inhibitors of rat ARFGAP1. Arfgap1-stimulated ARF1 GTP hydrolysis, GDP FP detection. inhibition, % at 16.5 µM. hit rate 0.26% among 360,000. AID 651572;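 active = inhibition above a per-plate limit, mean inhibition of low control wells plus 3 SD, cut at about 25% in these data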;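 also: 0% = DMSO wells with enzyme and 100% = wells lacking Arfgap1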
Target sequence (Q62848 1-136 limits assumed): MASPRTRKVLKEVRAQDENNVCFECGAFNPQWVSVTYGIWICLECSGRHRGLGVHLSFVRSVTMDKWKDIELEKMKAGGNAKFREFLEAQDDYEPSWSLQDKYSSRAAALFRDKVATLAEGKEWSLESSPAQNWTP
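Assay system: Rat Arfgap1 GAP domain (His6, aa 1-136), purified enzyme | Buffer or medium: HEPES 25 mM pH 7.5, NaCl 150 mM, MgCl2, DTT | Schedule: GTP hydrolysis reaction 2 h at 25 °C | Signal: FP of antibody-bound GDP Alexa 633 tracer, ex 620/em 688 nm | Measure: Percent inhibition of Arfgap1-stimulated GTP hydrolysis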
Numbers without * were called inactive; · = no result given.

SMILES | Rtt109 Vps75 | Efflux pump mplx | ASAP1 inh | FGF22 binding | ARFGAP1 inhibitor
O=C1c2ccccc2CCC12OC2c1ccc([N+](=O)[O-])cc1 (configuration not stated) | · | · | 4.5 | 43.6* | 5.8
S=C(NCCc1ccccc1)Nc1ccc(Cl)cc1 | -7.8 | -0.1 | 4.0 | 1.5* | 3.8
Cc1cc(C)nc(NC(C)(C)C(=O)O)n1 | -14.8 | 0.1 | 1.4 | 44.0* | 0.9
C=CCc1cccc2cc(C(=O)Nc3ccccc3C(=O)O)c(=O)oc12 | 3.4 | · | 4.0 | 43.1* | 0.9
CCCCOc1ccc(/C=C/C(=O)Nc2ccc(C(N)=O)cc2)cc1 | 12.7 | 0.0 | 12.6 | · | 2.0
O=C(NCCc1cn[nH]c1)c1ccc2oc(CCc3ccccc3)nc2c1 | · | · | -0.2 | 0.0 | -8.5
O=C(/C=C\Nc1ccccn1)c1ccc(Cl)cc1 | 62.3* | 0.0 | 4.2 | · | -17.6
CC(=O)Cc1nsc(NC(=O)c2ccc(-c3cccc(Cl)c3)o2)n1 | 3.0 | 0.2 | -5.8 | 1.4* | 2.3
CCOC(=O)C1(Cc2cccc(Cl)c2)CCCN(C(=O)C2CC2)C1 (configuration not stated) | 6.3 | 0.0 | 4.4 | 43.0* | -2.7
O=C1c2ccccc2C(=O)N1c1cccnc1 | -5.5 | 0.0 | -20.9 | · | -0.2
CCNC(=S)N1CCc2ccccc2C1 | -5.5 | 0.0 | -0.6 | 0.3 | 3.2
COc1ccccc1-c1ccc(C2[C@H]3CNC[C@@H]2N3Cc2ccc(F)cc2)cc1 (some centres not stated) | · | · | · | 0.3 | ·
Cc1ccc(NC(=O)CCN2C(=O)c3cccc4cccc(c34)C2=O)cc1 | 3.9 | -0.5 | 6.0 | -0.1 | 0.9
CCN(C(=O)CSc1nnc(-c2ccccc2Br)o1)C1CCS(=O)(=O)C1 (configuration not stated) | -7.9 | 0.4 | 2.8 | 0.2 | 10.8
O=C(Nc1cccc(-c2nc3cccnc3s2)c1)c1cccnc1Cl | 60.3* | 0.0 | 3.4 | 0.2 | 1.3
CN1CCN(Cc2nc3ccccc3c(=O)n2Cc2nc(-c3ccc([N+](=O)[O-])cc3)cs2)CC1 | -1.5 | 0.4 | -3.8 | · | 3.7
CCSC1=C(C#N)C(c2ccc(Cl)cc2)C2=C(CCCC2=O)N1 (configuration not stated) | -6.1 | -0.1 | -4.5 | · | -5.7
CS(=O)(=O)NCCSCc1ccco1 | 52.7* | 0.0 | 9.1 | 0.2 | 2.1
COC(=O)CSc1nc(NCc2ccccc2)nc(N(C)C)n1 | 13.8 | 0.3 | -11.6 | 43.1* | -13.6
CCOC(=O)NN1C(=O)c2ccccc2NC1c1ccc(OC)c(OC)c1 (configuration not stated) | 2.1 | 0.0 | 3.1 | 43.3* | 11.3
C[C@@H]1CN([C@@H](C)CO)C(=O)c2ccccc2-c2ccccc2CO[C@@H]1CN(C)C(=O)C1CC1 | · | · | · | -0.1 | ·
Cc1ccc2c(C)c(C(=O)NCc3ccc(S(N)(=O)=O)cc3)oc2c1C | 1.8 | -0.2 | -8.8 | 43.1* | -6.0
CCOc1ncccc1C(=O)N1CCCSC1=Nc1ccc(C(C)=O)cc1 | -12.3 | 0.1 | -1.1 | 43.4* | -2.9
Nc1n[nH]c(-c2cccc([N+](=O)[O-])c2)n1 | -2.9 | 0.1 | -8.8 | · | 5.4
COc1ccc(-c2csc3ncn(-c4ccc(C)cc4)c(=O)c23)cc1OC | -0.8 | 0.0 | 1.3 | -0.1 | -3.8
SMILES | Rtt109 Vps75 | Efflux pump mplx | ASAP1 inh | FGF22 binding | ARFGAP1 inhibitor
O=C(COc1nncc2ccccc12)Nc1ccc(F)c(F)c1 | 2.2 | 0.0 | -5.4 | 43.3* | 5.9
COc1ccc2c3c(n(C)c2c1)[C@H](CO)N(C(=O)Cc1ccccn1)CC31CN(CC2CC2)C1 | · | · | · | 0.0 | ·
CSc1ccccc1C(=O)OCC(=O)NCCN1C(=O)CSC1=O | 16.9 | 0.0 | 17.4 | -0.2 | 3.0
Cc1ccc(S(=O)(=O)Oc2ccccc2[N+](=O)[O-])cc1 | 6.8 | · | 5.8 | 43.3* | 6.9
COc1cccc(NC(=O)c2cccc(NC(=O)c3ccco3)c2)c1 | · | · | -13.6 | 43.2* | -2.8
O=C1CCCCC1Sc1nnc(-c2ccc3c(c2)OCO3)o1 (configuration not stated) | -11.2 | 0.2 | -7.1 | 43.3* | -0.5
COc1ccc(NS(=O)(=O)c2cc(NC(=O)c3cnc(C)cn3)ccc2N2CCCC2)cc1 | -1.3 | 0.2 | 10.2 | · | 7.3
Cc1nn(-c2ccncc2)c2c1C(=O)CC(C)(C)C2Br (configuration not stated) | 3.4 | · | 2.6 | 0.1 | 9.3
O=C(c1ccc(S(=O)(=O)NCc2ccco2)cc1)N1CCN(Cc2ccccc2)CC1 | -8.5 | 0.1 | 5.9 | 43.8* | 6.6
COc1ccccc1C(=O)C(=O)c1ccccc1OC | -8.1 | · | 4.3 | -0.1 | 10.4
CCC(=O)N1CCN(c2ccc(NC(=O)COc3cccc(C)c3C)cc2)CC1 | -0.9 | 0.6 | -14.2 | 0.1 | 3.7
Cc1ccc(-c2ccc3c(c2)O[C@H](CN(C)C(=O)Nc2ccccc2)[C@H](C)CN([C@@H](C)CO)S3(=O)=O)cc1 | · | · | · | 0.6 | ·
Cc1ccccc1NC(=S)/C(=C(\[O-])c1cc(C)n(Cc2ccccc2Cl)c1C)[n+]1ccccc1 | 14.1 | 0.2 | -2.9 | 43.0* | -10.6
Cc1cc(C)n(C(=O)c2ccc([N+](=O)[O-])cc2N)n1 | -9.7 | 0.2 | 16.4 | 43.1* | 10.2
CC(Oc1ccccc1)c1ccnc2nc(N3CCOCC3)nn12 (configuration not stated) | -5.2 | 0.0 | -8.3 | 43.4* | -8.6
C[C@@H]1CN([C@@H](C)CO)C(=O)c2cc(-c3cccc(C#N)c3)cnc2O[C@H]1CN(C)C | · | · | · | 0.0 | ·
CC(=O)c1ccc(NC(=O)C(C)N(C)CC(=O)Nc2ccc(Cl)cc2)cc1 (configuration not stated) | -11.3 | 0.0 | 4.0 | 44.3* | 1.2
O=S(=O)(c1cc(O)ccc1O)c1cccc2c(S(=O)(=O)c3cc(O)ccc3O)cccc12 | 10.0 | -0.2 | 21.9 | · | 24.7*
Cc1ccc(CNC(=O)c2nccnc2C(=O)O)cc1 | · | -0.1 | 1.6 | 0.2 | 4.3
CO[C@@H]1CN(C)C(=O)c2ccc(NC(C)=O)cc2OC[C@H](C)N(CCc2ccccc2)C[C@@H]1C | · | · | · | 0.2 | ·
Clc1ccc(-c2cc(C3CCNCC3)[nH]n2)cc1 | -0.7 | 0.1 | -14.1 | 43.0* | -8.9
Cn1nc2c(c1C(=O)N1CCCC(C(=O)c3cc(F)ccc3F)C1)CCCC2 (configuration not stated) | · | 0.0 | 2.0 | 43.4* | 10.4
Cc1ccc(Cn2cc(/C=N/NC(=O)Cc3nnc(NC(=O)c4ccc(C)cc4)s3)c3ccccc32)cc1 | -1.0 | -0.1 | 14.9 | 43.1* | 1.9
Cc1nonc1OCCn1c([N+](=O)[O-])cnc1C | 52.6* | 0.0 | -7.4 | 0.0 | -4.8
CCCCn1c(=N)n(CC(O)COc2ccccc2)c2ccccc21 (configuration not stated) | -20.0 | 0.1 | -12.0 | · | -4.2
O=C(C[C@@H]1CC[C@@H]2[C@H](COC[C@@H](O)CN2Cc2nccs2)O1)NCc1ccccc1F | · | · | · | 0.0 | ·
COc1ccc(-c2csc(NC3=NCCCCC3)n2)cc1 | 4.1 | 0.0 | 3.6 | -0.1 | -0.1

Screening results from PubChem BioAssay.
